Molecules are shown by their SMILES. Calls of active or inactive are those of the source. The rule behind the calls is not given here.

The subject of the first assay is RAW. In words: Inhibition of interferon gamma-stimulated NO production in RAW 264.7 cells after 24 hrs. It counts as functional, cell-based, Mus musculus. The settings on record: Mus musculus, RAW, 24 h.
Molecule `C[C@@H]1C[C@H]2[C@@H]3CCC4=CC(=O)C=C[C@]4(C)[C@@]3(F)[C@@H](O)C[C@]2(C)[C@@]1(O)C(=O)CO` [DEXAMETHASONE] had an IC50 of 20 nM.
Same read-out and setting: with `CC1(C)C(=O)C(C#N)=C[C@]2(C)C3=CC(=O)C(C#N)=C[C@]3(C)CC[C@@H]12` the figure was 30 nM.
The molecule `CC1(C)C(=O)C(C#N)=C[C@]2(C)C3=CC(=O)C(C#N)=C[C@]3(C#CC#N)CC[C@@H]12` (racemic) returned an IC50 of 4 nM.
`CCC#C[C@]12C=C(C#N)C(=O)C=C1[C@@]1(C)C=C(C#N)C(=O)C(C)(C)[C@@H]1CC2` (racemic) had a half-maximal inhibitory concentration (IC50) of 20 nM.
`CC1(C)C(=O)C(C#N)=C[C@]2(C)C3=CC(=O)C(C#N)=CC3(C#C[Si](C)(C)C)CC[C@@H]12` (mixture of isomers) returned an IC50 of 3 nM.
Molecule `CC1(C)C(=O)C(C#N)=C[C@@]2(C)C3=CC(=O)C(C#N)=C[C@@]3(C#C[Si](C)(C)C)CCC12` (some centres undefined) had an IC50 of 2 nM.
For `CC1(C)CC[C@]2(C(=O)O)CC[C@]3(C)[C@H](C(=O)C=C4[C@@]5(C)C=C(C#N)C(=O)C(C)(C)[C@@H]5CC[C@]43C)[C@@H]2C1` [BARDOXOLONE], the IC50 turned out to be 20 nM.
Still for that read-out and setting: in the case of `C#C[C@@]12C=C(C#N)C(=O)C=C1[C@]1(C)C=C(C#N)C(=O)C(C)(C)C1CC2` (some centres undefined) it was 1 nM; in that of `CC1(C)CC[C@]2(C(=O)n3ccnc3)CC[C@]3(C)[C@H](C(=O)C=C4[C@@]5(C)C=C(C#N)C(=O)C(C)(C)[C@@H]5CC[C@]43C)[C@@H]2C1`, 1 nM.
In turn, `CC[C@]12C=C(C#N)C(=O)C=C1[C@@]1(C)C=C(C#N)C(=O)C(C)(C)[C@@H]1CC2` (racemic) showed an IC50 of 10 nM.
The molecule `CC1(C)C(=O)C(C#N)=C[C@]2(C)C3=CC(=O)C(C#N)=C[C@]3(C#C[Si](C)(C)C)CC[C@@H]12` showed an IC50 of 3 nM.
Take `CC#C[C@]12C=C(C#N)C(=O)C=C1[C@@]1(C)C=C(C#N)C(=O)C(C)(C)[C@@H]1CC2` (racemic): half-maximal inhibition (IC50) required 5 nM.
As for `CC1(C)CC[C@]2(C#N)CC[C@]3(C)C(C(=O)C=C4[C@@]5(C)C=C(C#N)C(=O)C(C)(C)[C@@H]5CC[C@]43C)C2C1` (some centres undefined) [CDDO-CN], inhibition was half-maximal at 1 nM (IC50).
`C=C[C@]12C=C(C#N)C(=O)C=C1[C@@]1(C)C=C(C#N)C(=O)C(C)(C)[C@@H]1CC2` (racemic): the IC50 came to 10 nM.

The same assay, now with this note: raw.
The molecule `C#C[C@]12C=C(C#N)C(=O)C=C1[C@@]1(C)C=C(C#N)C(=O)C(C)(C)[C@@H]1CC2` (racemic) [listing 1 of 2 here] displayed a 50% inhibitory concentration (IC50) of 1 nM.
With `C#C[C@]12C=C(C#N)C(=O)C=C1[C@@]1(C)C=C(C#N)C(=O)C(C)(C)[C@@H]1CC2`, the IC50 was 3 nM.

The next assay addresses T1, Heme oxygenase 1 (Mus musculus) (UniProt P14901).
T1 sequence (whole entry): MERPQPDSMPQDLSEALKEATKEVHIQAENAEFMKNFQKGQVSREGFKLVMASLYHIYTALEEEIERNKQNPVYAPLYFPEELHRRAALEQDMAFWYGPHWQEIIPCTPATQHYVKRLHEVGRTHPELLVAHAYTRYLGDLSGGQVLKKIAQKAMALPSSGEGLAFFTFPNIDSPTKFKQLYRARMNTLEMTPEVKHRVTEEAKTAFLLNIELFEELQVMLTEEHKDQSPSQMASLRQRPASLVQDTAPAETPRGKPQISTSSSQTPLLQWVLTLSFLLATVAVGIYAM
In words: Induction of HO1 in CD1 mouse liver at 1 umol, po after 6 hrs. It counts as organism-based.
Conditions: not given
In short, it runs like this: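 Compound given orally at 1 μmol. Livers were collected 6 h later, and HO-1 protein was measured by Western blot.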
For `CC1(C)C(=O)C(C#N)=C[C@]2(C)C3=CC(=O)C(C#N)=C[C@]3(C)CC[C@@H]12`, the outcome was Active.
In the case of `CC1(C)CC[C@]2(C(=O)O)CC[C@]3(C)[C@H](C(=O)C=C4[C@@]5(C)C=C(C#N)C(=O)C(C)(C)[C@@H]5CC[C@]43C)[C@@H]2C1` [BARDOXOLONE], the outcome was Active.
`CC1(C)CC[C@]2(C(=O)n3ccnc3)CC[C@]3(C)[C@H](C(=O)C=C4[C@@]5(C)C=C(C#N)C(=O)C(C)(C)[C@@H]5CC[C@]43C)[C@@H]2C1`: the result was Active.
For `C#C[C@]12C=C(C#N)C(=O)C=C1[C@@]1(C)C=C(C#N)C(=O)C(C)(C)[C@@H]1CC2` (racemic) [listing 2 of 2 here], the result was Active.

A further assay concerns the target T1, Heme oxygenase 1 (Mus musculus). Nature of the assay: Induction of HO1 in CD1 mouse stomach at 1 umol, po after 6 hrs. The format is organism-based.
Conditions: not given
In short, it runs like this: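 Male CD-1 mice, three per group, were each gavaged with a single 1 μmol dose. HO-1 induction was then assessed in the stomach.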
As to `CC1(C)C(=O)C(C#N)=C[C@]2(C)C3=CC(=O)C(C#N)=C[C@]3(C)CC[C@@H]12`, the result was Active.
Regarding `CC1(C)CC[C@]2(C(=O)O)CC[C@]3(C)[C@H](C(=O)C=C4[C@@]5(C)C=C(C#N)C(=O)C(C)(C)[C@@H]5CC[C@]43C)[C@@H]2C1` [BARDOXOLONE], the result was Active.
For the molecule `CC1(C)CC[C@]2(C(=O)n3ccnc3)CC[C@]3(C)[C@H](C(=O)C=C4[C@@]5(C)C=C(C#N)C(=O)C(C)(C)[C@@H]5CC[C@]43C)[C@@H]2C1`, the result was Active.
For the molecule `C#C[C@]12C=C(C#N)C(=O)C=C1[C@@]1(C)C=C(C#N)C(=O)C(C)(C)[C@@H]1CC2` (racemic) [listing 2 of 2 here], the outcome was Active.

The record behind these values is ChEMBL document CHEMBL1143003, “Novel tricyclic compounds having acetylene groups at C-8a and cyano enones in rings A and C: highly potent anti-inflammatory and cytoprotective agents” (J Med Chem, 2007).
